From PubChem BioAssay
Hits are enriched below; roughly 1.6% of the tested compounds scored in any of these assays.
ATG4B inhibitor: blocks human ATG4B protease cleavage of LC3 substrate. Q9Y4P1. inhibition, % at 8.33 µM. actives 0.51% (n = 340,000). ATG4B cleavage of LC3-PLA2, NBD-HPC fluorescence, 1 h; in the data active = inhibition above about 40%
Target sequence (Q9Y4P1 whole entry, looked up): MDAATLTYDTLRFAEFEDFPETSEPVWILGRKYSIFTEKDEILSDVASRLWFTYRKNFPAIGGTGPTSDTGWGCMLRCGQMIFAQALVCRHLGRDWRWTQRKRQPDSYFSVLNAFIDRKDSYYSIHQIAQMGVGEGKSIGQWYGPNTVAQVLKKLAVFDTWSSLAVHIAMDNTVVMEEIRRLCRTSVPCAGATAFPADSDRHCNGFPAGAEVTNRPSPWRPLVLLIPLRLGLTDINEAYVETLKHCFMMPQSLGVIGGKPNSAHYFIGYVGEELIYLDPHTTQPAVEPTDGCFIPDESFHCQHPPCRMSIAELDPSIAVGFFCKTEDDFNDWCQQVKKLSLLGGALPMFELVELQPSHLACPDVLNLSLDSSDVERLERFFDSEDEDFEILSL
PfGluPho inh: PfG6PD (Plasmodium falciparum) enzyme inhibition | PfGluPho enzyme, NADPH resazurin-diaphorase fluorescence | inhibition, % at 20 µM | actives 0.78% (n = 350,000);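 active = inhibition reaching at least a set limit at 20 µM in the primary screen, cut at about 59% in these data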
HKDC1 inh: blocks human hexokinase HKDC1 activity; Q2TB90; actives 0.16% (n = 340,000); recombinant HKDC1, G6PDH/diaphorase resazurin coupled fluorescence; inhibition, % at 20 µM;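 active = inhibition above about 35% when tested at 20 µM, limit read from the data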
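Test system: Recombinant HKDC1 (HK5) hexokinase enzyme, produced in-house | Input: HKDC1 at 5 µg/mL | Buffer or medium: Tris pH 8.0 buffer with MgCl2, Tween-20, BSA, BME | Schedule: 90 min reaction incubation at room temperature, dark | Technique: Resazurin-to-resorufin fluorescence via G6PDH and diaphorase coupling, 525/613 nm | Controls: DMSO wells with and without enzyme mix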
T cell HTS: T cell immune modulators affecting CD8 T cell-vesicle binding | 2C CD8+ T cell-vesicle binding, flow cytometry; hits give low values | AID 2052 | actives 0.068% (n = 330,000) | response (vesicle binding), % at 7 µM;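 active = response, share of CD8 T cells binding vesicles, and their 90th percentile fluorescence all below set limits, cut at about 80% in these data, passing the limit was not always enough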;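 also: values below 100% mean blocked vesicle binding to the CD8+ T cells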
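Material: murine 2C transgenic CD8+ T lymphocytes / Also added: QL9-peptide-loaded Drosophila micro-vesicles bearing Ld, ICAM-1 and B7-1 / Schedule: binding step 1.5 h, 37 °C, antibody labelling 20 min, ice / Signal: flow cytometry, PE anti-B7-1 (FL2) versus Alexa647 anti-CD8 (FL8), PFA-fixed / Evaluation: percent CD8+ FL2 mean versus row control / Benchmarks: naked versus QL9-loaded vesicles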
PKA-R2B activ: activates the human PKA-R2B holoenzyme complex. P22694+P31323. PKA-R2B holoenzyme dissociation, Cy5-IP20 fluorescence polarization; R2B truncated from residue 108, S112A mutant; 0% DMSO only, 100% 113 µM cGMP. activation, % at 11.4 µM. actives 0.079% (n = 340,000);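 active = activation above a cutoff set at the mean over all compounds plus 3 SD, cut at about 18% in these data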;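 also: higher means more holoenzyme dissociation and a rise in polarization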
PKA-R1A activ: activates the PKA-R1A holoenzyme complex; PKA-R1A dissociation, Cy5-IP20 fluorescence polarization; scaled: DMSO 0%, 113 µM cGMP 100%; P00514+P68181; actives 0.083% (n = 340,000); activation, % at 11.4 µM; AID 504707;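 active = percent activation above the mean of all tested compounds plus 3 SD, cut at about 19% in these data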;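 also: higher means more PKAc released from R1A so a rise in polarization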
HKDC1 act conf: HKDC1 (human) activation, single-dose confirmed. actives 14% (n = 740). recombinant HKDC1, G6PDH/diaphorase resazurin fluorescence; hits give low values. AID 504708. inhibition, % at 20 µM. shares compounds with HKDC1 inh;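 active = inhibition at or below a set negative limit, negative inhibition meaning the enzyme was activated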
ATG4B conf: ATG4B (human) inhibition, single-dose confirmed; shares compounds with ATG4B inhibitor; ATG4B protease fluorescent substrate cleavage assay; inhibition, % at 8.33 µM; actives 92% (n = 320); AID 504757; in the data active = inhibition above about 39%
PLA2 ctr: inhibits human PLA2, flagging false ATG4B inhibitors; purified PLA2, NBD-C6-HPC fluorescence, 45 min; actives 66% (n = 1,600); shares compounds with ATG4B inhibitor; inhibition, % at 8.33 µM; AID 588402; in the data active = inhibition above about 50%
Target sequence (P04054 whole entry, looked up): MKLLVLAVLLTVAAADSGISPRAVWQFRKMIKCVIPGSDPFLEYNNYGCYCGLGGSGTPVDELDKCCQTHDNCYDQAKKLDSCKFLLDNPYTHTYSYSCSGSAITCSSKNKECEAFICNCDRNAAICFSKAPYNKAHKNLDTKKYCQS
PfG6PD confirm: confirmation of Plasmodium falciparum G6PD inhibitors; AID 504753; inhibition, % at 20 µM; recombinant PfGluPho, NADPH-diaphorase-resazurin fluorescence; shares compounds with PfGluPho inh; actives 34% (n = 2,400);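 active = inhibition of at least 50% at 20 µM in any single replicate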
Diaphorase 10uM: counter-screen for P. falciparum G6PD inhibitors: diaphorase inhibitors, oxidizers | diaphorase-coupled resazurin reduction, fluorescence, NADPH 10 uM | actives 39% (n = 820) | shares compounds with PfGluPho inh | AID 504862 | inhibition, % at 20 µM;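 active = average inhibition reaching 50% or more with the compound at 20 µM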;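 also: resorufin red fluorescence formed as diaphorase reduces resazurin using NADPH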
Diaph ctr 30uM: counter-screen for P. falciparum G6PD inhibitors: diaphorase inhibitors, oxidizers; shares compounds with PfGluPho inh; Diaphorase/resazurin coupled assay, resorufin fluorescence, 30 uM NADPH; inhibition, % at 20 µM; actives 29% (n = 820); AID 504863;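 active = inhibition averaging 50% or more, tested at 20 µM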
Hits are given with their value.

Results for CCCC1=C(C(=O)OCC)C(c2ccc(O)cc2)n2ncnc2N1 (stereo not drawn) ?
ATG4B inhibitor: inactive; PfGluPho inh: inactive; HKDC1 inh: inactive; T cell HTS: inactive; PKA-R2B activ: inactive; PKA-R1A activ: inactive

What do the screens show for `CCn1c(NC(=O)c2ccc(F)cc2)c2ccccc2nc1=O`?
ATG4B inhibitor: inactive; PfGluPho inh: inactive; HKDC1 inh: inactive; T cell HTS: inactive; PKA-R2B activ: inactive; PKA-R1A activ: inactive

What do the screens show for `O=C(Nc1ccc2nc(-c3ccco3)c(-c3ccco3)nc2c1)N1CCN(c2ccccn2)CC1`?
ATG4B inhibitor: inactive; PfGluPho inh: 81; HKDC1 inh: 57; T cell HTS: inactive; PKA-R2B activ: inactive; PKA-R1A activ: inactive; HKDC1 act conf: inactive; PfG6PD confirm: inactive

Results for CN(C)c1ccc2nc3ccc(=[N+](C)C)cc-3sc2c1 ?
ATG4B inhibitor: inactive; PfGluPho inh: 112; HKDC1 inh: 36; T cell HTS: inactive; PKA-R2B activ: inactive; PKA-R1A activ: inactive; HKDC1 act conf: inactive; PfG6PD confirm: 84; Diaphorase 10uM: 79; Diaph ctr 30uM: 78

What do the screens show for `Cc1ccc(C(C(=O)NC(C)(C)C)N(Cc2cccs2)C(=O)c2ccc3c(c2)OCCO3)cc1` (stereo not drawn)?
ATG4B inhibitor: inactive; PfGluPho inh: inactive; HKDC1 inh: inactive; T cell HTS: inactive; PKA-R2B activ: inactive; PKA-R1A activ: inactive

Results for Cc1ccc(C(=O)c2coc3c2C(=O)C(=O)c2ccccc2-3)cc1 ?
ATG4B inhibitor: inactive; PfGluPho inh: 110.0; HKDC1 inh: 57.1; T cell HTS: inactive; PKA-R2B activ: inactive; PKA-R1A activ: inactive; HKDC1 act conf: inactive; PfG6PD confirm: 109.8; Diaphorase 10uM: 93.3; Diaph ctr 30uM: 100.5

What do the screens show for `O=S(=O)(Nc1cc(Sc2ncn[nH]2)c(O)c2ccccc12)c1ccccc1`?
ATG4B inhibitor: inactive; PfGluPho inh: 101.6; HKDC1 inh: 54.6; HKDC1 act conf: inactive; PfG6PD confirm: 98.4; Diaphorase 10uM: 52.6; Diaph ctr 30uM: inactive

How did CN(C)C(=O)c1cc(C(=O)c2ccc(F)cc2Cl)c[nH]1 do in these assays?
ATG4B inhibitor: inactive; PfGluPho inh: inactive; HKDC1 inh: inactive; T cell HTS: inactive; PKA-R2B activ: inactive; PKA-R1A activ: inactive

What do the screens show for `COC(=O)CCCC1=CC2=CC(=O)C(C)(OC(=O)c3cccs3)C(=O)C2=CN1Cc1ccc2c(c1)OCO2` (stereo not drawn)?
ATG4B inhibitor: inactive; PfGluPho inh: inactive; HKDC1 inh: inactive; T cell HTS: inactive; PKA-R2B activ: inactive; PKA-R1A activ: inactive

Results for CCOC(=O)C1(Cc2ccccc2C#N)CCCCC1=O (stereo not drawn) ?
ATG4B inhibitor: inactive; PfGluPho inh: inactive; HKDC1 inh: inactive; PKA-R2B activ: inactive; PKA-R1A activ: inactive

What do the screens show for `NC1=CC(=O)C(=O)c2ccccc21`?
ATG4B inhibitor: inactive; PfGluPho inh: 71.2; HKDC1 inh: 49.4; PKA-R2B activ: inactive; PKA-R1A activ: inactive; HKDC1 act conf: inactive; PfG6PD confirm: inactive

Results for O=C1NC(=O)c2cc3ccccc3cc21 ?
ATG4B inhibitor: inactive; PfGluPho inh: inactive; HKDC1 inh: inactive; T cell HTS: inactive; PKA-R2B activ: inactive; PKA-R1A activ: inactive

How did Cc1cc(C=O)c(O)cc1O do in these assays?
ATG4B inhibitor: inactive; PfGluPho inh: inactive; HKDC1 inh: inactive; T cell HTS: inactive; PKA-R2B activ: inactive; PKA-R1A activ: inactive

What do the screens show for `CCCCC(CC)CN=C(N)NC(N)=NCCCCCCN=C(N)NC(N)=NCC(CC)CCCC` (stereo not drawn)?
ATG4B inhibitor: 69; PfGluPho inh: inactive; HKDC1 inh: 42; T cell HTS: inactive; PKA-R2B activ: inactive; PKA-R1A activ: inactive; HKDC1 act conf: inactive; ATG4B conf: inactive; PLA2 ctr: inactive

How did C#CCOCCOCCOCCNc1nc(N2CCN(C(=O)CCCCCCCCCCNC(=O)[C@H](CCCCN)n3cc(C[C@@H](C)CC)nn3)CC2)nc(N2CCN(C(=O)CCCCCCCCCCNC(=O)[C@H](CCCCN)n3cc(C[C@@H](C)CC)nn3)CC2)n1 do in these assays?
ATG4B inhibitor: 80; PfGluPho inh: 74; HKDC1 inh: inactive; T cell HTS: inactive; PKA-R2B activ: inactive; PKA-R1A activ: inactive; PLA2 ctr: 78; PfG6PD confirm: inactive

How did O=C(O)C(Cc1ccccc1)N1C(=O)/C(=C/C=C/c2ccco2)SC1=S (stereo not drawn) do in these assays?
ATG4B inhibitor: 69; PfGluPho inh: inactive; HKDC1 inh: 37; PKA-R2B activ: inactive; PKA-R1A activ: inactive; HKDC1 act conf: inactive; PLA2 ctr: 59

Results for COC(=O)c1[nH]c2ccc(F)cc2c1NS(=O)(=O)c1ccc(F)c(C)c1 ?
ATG4B inhibitor: inactive; PfGluPho inh: inactive; HKDC1 inh: inactive; T cell HTS: inactive; PKA-R2B activ: inactive; PKA-R1A activ: inactive

How did C=CCN1C(=O)c2ccc(C(=O)N3CCN(S(=O)(=O)c4cccc(Cl)c4)CC3)cc2C1=O do in these assays?
ATG4B inhibitor: inactive; PfGluPho inh: inactive; HKDC1 inh: inactive; T cell HTS: inactive; PKA-R2B activ: inactive; PKA-R1A activ: inactive

What do the screens show for `O=C(O)c1ccc(-c2ccc(/C=c3/sc4nc5ccccc5n4c3=O)o2)cc1Cl`?
ATG4B inhibitor: 50; PfGluPho inh: inactive; HKDC1 inh: 45; T cell HTS: inactive; PKA-R2B activ: inactive; PKA-R1A activ: inactive; HKDC1 act conf: inactive; ATG4B conf: 82; PLA2 ctr: inactive
